Data from ChEMBL document CHEMBL1151174, “Labdanes and isopimaranes from Platycladus orientalis and their effects on erythrocyte membrane and on Plasmodium falciparum growth in the erythrocyte host cells” (J Nat Prod, 2004).
The source made the active and inactive calls. The rule behind the calls is not given here.

Tests used:
Erythrocyte [1] = test: Induction of membrane modification in erythrocytes assessed as formation of echinocyte type 1 shape change at 100 ug/mL after 48 hrs by phase contrast light microscopy; format: functional, cell-based
Outline: (§1)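 Nonparasitized erythrocytes incubated with compound under the antiplasmodial culture conditions, without radiotracer. Controls held 0% or 0.5% DMSO and no compound. At 48 h, samples spread on slides, air-dried, methanol-fixed and Giemsa-stained for phase-contrast light microscopy. Dominant cell shapes scored by Bessis nomenclature; degree of lysis also graded.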

Erythrocyte [2] = test: Induction of membrane modification in erythrocytes assessed as formation of discocyte shape change at 50 ug/mL after 48 hrs by phase contrast light microscopy; format: functional, cell-based; outline: as §1
Erythrocyte [3] = test: Induction of membrane modification in erythrocytes assessed as formation of discocyte shape change at 25 ug/mL after 48 hrs by phase contrast light microscopy; format: functional, cell-based; outline: as §1
Erythrocyte [4] = test: Induction of membrane modification in erythrocytes assessed as formation of discocyte shape change at 12.5 ug/mL after 48 hrs by phase contrast light microscopy; format: functional, cell-based; outline: as §1
Plasmodium falciparum = test: Antiplasmodial activity against Plasmodium falciparum 3D7 by [3H]phenylalanine uptake; format: functional, organism-based; details: 3D7, 48 h
Outline: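 Asynchronous cultures of chloroquine-sensitive P. falciparum 3D7 in erythrocytes, initial parasitemia 1.5%. Compounds added from DMSO solutions, final DMSO up to 0.5% in growth medium. Growth indexed by [3H]phenylalanine incorporation. Inhibition curves from eight concentrations, each in triplicate, give IC50 (50% growth inhibition). Chloroquine diphosphate as positive reference.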

Erythrocyte [5] = test: Induction of membrane modification in erythrocytes assessed as formation of echinocyte type 1 and discocyte shape change at 100 ug/mL after 48 hrs by phase contrast light microscopy; format: functional, cell-based; outline: as §1
Erythrocyte [6] = test: Induction of membrane modification in erythrocytes assessed as formation of stomatocyte type 3 and 2 shape change at 50 ug/mL after 48 hrs by phase contrast light microscopy; format: functional, cell-based; outline: as §1
Erythrocyte [7] = test: Induction of membrane modification in erythrocytes assessed as formation of stomatocyte type 2 and discocyte shape change at 25 ug/mL after 48 hrs by phase contrast light microscopy; format: functional, cell-based; outline: as §1
Erythrocyte [8] = test: Induction of membrane modification in erythrocytes assessed as formation of spherostomatocyte type 1 shape change at 100 ug/mL after 48 hrs by phase contrast light microscopy; format: functional, cell-based; outline: as §1
Erythrocyte [9] = test: Induction of membrane modification in erythrocytes assessed as formation of stomatocyte type 2 shape change at 100 ug/mL after 48 hrs by phase contrast light microscopy; format: functional, cell-based; outline: as §1
Erythrocyte [10] = test: Induction of membrane modification in erythrocytes assessed as formation of stomatocyte type 1 and discocyte shape change at 50 ug/mL after 48 hrs by phase contrast light microscopy; format: functional, cell-based; outline: as §1
Erythrocyte [11] = test: Induction of membrane modification in erythrocytes assessed as formation of echinocyte type 3 shape change at 100 ug/mL after 48 hrs by phase contrast light microscopy; format: functional, cell-based; outline: as §1
Erythrocyte [12] = test: Induction of membrane modification in erythrocytes assessed as formation of echinocyte type 3 shape change at 50 ug/mL after 48 hrs by phase contrast light microscopy; format: functional, cell-based; outline: as §1
Erythrocyte [13] = test: Induction of membrane modification in erythrocytes assessed as formation of echinocyte type 2 shape change at 25 ug/mL after 48 hrs by phase contrast light microscopy; format: functional, cell-based; outline: as §1
Erythrocyte [14] = test: Induction of membrane modification in erythrocytes assessed as formation of echinocyte type 1 shape change at 12.5 ug/mL after 48 hrs by phase contrast light microscopy; format: functional, cell-based; outline: as §1
Erythrocyte [15] = test: Induction of membrane modification in erythrocytes assessed as formation of spherostomatocyte type 2 shape change at 100 ug/mL after 48 hrs by phase contrast light microscopy; format: functional, cell-based; outline: as §1
Erythrocyte [16] = test: Induction of membrane modification in erythrocytes assessed as formation of spherostomatocyte type 1 shape change at 50 ug/mL after 48 hrs by phase contrast light microscopy; format: functional, cell-based; outline: as §1
Erythrocyte [17] = test: Induction of membrane modification in erythrocytes assessed as formation of stomatocyte type 2 and 1 shape change at 25 ug/mL after 48 hrs by phase contrast light microscopy; format: functional, cell-based; outline: as §1
Erythrocyte [18] = test: Induction of membrane modification in erythrocytes assessed as formation of echinocyte type 1 and discocyte shape change at 50 ug/mL after 48 hrs by phase contrast light microscopy; format: functional, cell-based; outline: as §1
Erythrocyte [19] = test: Induction of membrane modification in erythrocytes assessed as formation of spheroechinocyte type 2 shape change at 100 ug/mL after 48 hrs by phase contrast light microscopy; format: functional, cell-based; outline: as §1
Erythrocyte [20] = test: Induction of membrane modification in erythrocytes assessed as formation of spheroechinocyte type 1 and echinocyte type 3 shape change at 100 ug/mL after 48 hrs by phase contrast light microscopy; format: functional, cell-based; details: 50 ug/mL, in the assay text read “50 ug/mL” for “100 ug/mL”; outline: as §1
Erythrocyte [21] = test: Induction of membrane modification in erythrocytes assessed as formation of echinocyte type 3 shape change at 25 ug/mL after 48 hrs by phase contrast light microscopy; format: functional, cell-based; outline: as §1

IC50 (Plasmodium falciparum) [µM]	Structure (SMILES)	Activity (Erythrocyte [2])	Activity (Erythrocyte [3])	Activity (Erythrocyte [4])	Activity (Erythrocyte [9])	other results
80.9	C=C[C@@]1(C)CC[C@H]2[C@@](O)(CC[C@H]3C(C)(C)[C@@H](O)CC[C@@]32C)C1	Active	Active	Active		Activity (Erythrocyte [1]): Active
145	C=C1CC[C@@H]2[C@](C)(CCC[C@]2(C)C(=O)O)[C@H]1CCC1=CC(O)OC1=O (stereo not given in full)	Active	Active	Active		Activity (Erythrocyte [5]): Active
53.4	C=C1CC[C@@H]2[C@](C)(CCC[C@]2(C)C(=O)OC)[C@H]1CCC1=CCOC1=O [PINUSOLIDE]			Active		Activity (Erythrocyte [6]): Active; Activity (Erythrocyte [7]): Active; Activity (Erythrocyte [8]): Active
104	C=C1CC[C@@H]2[C@](C)(CCC[C@]2(C)C(=O)O)[C@H]1CC/C(C)=C/CO [ISOCUPRESSIC ACID]	Active	Active	Active	Active	
130	C=C1CC[C@@H]2[C@](C)(CCC[C@]2(C)C(=O)O)[C@H]1CCc1ccoc1 [LAMBERTIAINC ACID]		Active	Active	Active	Activity (Erythrocyte [10]): Active
24.6	C=C[C@@]1(C)CCC2=C(CC[C@H]3C(C)(C)[C@@H](O)CC[C@]23C)C1					Activity (Erythrocyte [11]): Active; Activity (Erythrocyte [12]): Active; Activity (Erythrocyte [13]): Active; Activity (Erythrocyte [14]): Active
76.3	CC1(C)CCC[C@@]2(C)[C@H]1CC[C@@]1(CO1)[C@@H]2C/C=C(/C=O)CC=O [AFRAMODIAL]			Active		Activity (Erythrocyte [15]): Active; Activity (Erythrocyte [16]): Active; Activity (Erythrocyte [17]): Active
84.1	C=C1CC[C@@H]2[C@](C)(CCC[C@]2(C)C(=O)O)[C@H]1CCC1=CC(=O)OC1O (stereo not given in full)		Active	Active		Activity (Erythrocyte [5]): Active; Activity (Erythrocyte [18]): Active
164	C=C1CC[C@@H]2[C@](C)(CCC[C@]2(C)C(=O)O)[C@H]1CCC1=CCOC1=O [PINUSOLIDIC ACID]		Active	Active	Active	Activity (Erythrocyte [18]): Active
93.3	C=C[C@]1(C)C=C2CC[C@H]3[C@](C)(CO)[C@@H](O)CC[C@]3(C)[C@H]2CC1 [SANDARACOPIMARADIENEDIOL]					Activity (Erythrocyte [19]): Active; Activity (Erythrocyte [20]): Active; Activity (Erythrocyte [21]): Active; Activity (Erythrocyte [14]): Active
